In ChEMBL document CHEMBL1158052, “Tripfordines A-C, sesquiterpene pyridine alkaloids from Tripterygium wilfordii, and structure anti-HIV activity relationships of Tripterygium alkaloids” (J Nat Prod, 2006):
Values after ≈ are worked out from the molar mass of the structure shown. Active and inactive are the calls of the source. The rule behind the calls is not given here.

How the values were obtained:
[1] = tested on: Human immunodeficiency virus 1; test: Antiviral activity against HIV1 infected human H9 lymphocytes assessed as suppression of viral replication; type: functional, organism-based
How it was run: (§1)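 EC50 is the sample concentration that suppresses HIV replication by 50%. Cytotoxic IC50 is the concentration toxic to 50% of mock-infected cells. Therapeutic index is IC50 divided by EC50.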

[2] = Therapeutic index, ratio of IC50 for human H9 lymphocytes to EC50 for HIV1; details: HIV-1, read-out: Ratio IC50/EC50; how it was run: as §1
[3] = tested on: HCT-8; test: Cytotoxicity against human HCT8 cells; type: functional, cell-based
[4] = tested on: LNCaP; test: Cytotoxicity against human LNCAP cells; type: functional, cell-based
[5] = tested on: A549; test: Cytotoxicity against human A549 cells; type: functional, cell-based
[6] = Cytotoxicity against human AR751 cells; type: functional, cell-based
[7] = tested on: PC-3; test: Cytotoxicity against human PC-3 cells; type: functional, cell-based
[8] = tested on: A-431; test: Cytotoxicity against human A431 cells; type: functional, cell-based
[9] = tested on: H9; test: Cytotoxicity against mock-infected human H9 lymphocytes; type: cell-based
How it was run: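 Mock-infected cells, run alongside the HIV replication suppression assay, were exposed to test sample. IC50 was taken as the concentration toxic to 50% of the mock-infected cells.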

Structure (SMILES) | EC50 [1] | Activity [1] | selectivity ratio [2] | further results
CC(=O)OC[C@]12[C@H](OC(C)=O)[C@H](OC(C)=O)[C@@H]3[C@@H](OC(=O)c4ccccc4)[C@@]14O[C@@]3(C)COC(=O)c1cccnc1C(C)C(C)C(=O)O[C@@H]([C@H](OC(C)=O)[C@@H]2OC(C)=O)[C@]4(C)O (some centres undefined) | 0.9 µg/mL (≈ 1.04 µM) |  |  | 
CC(=O)OC[C@]12[C@H](OC(C)=O)[C@H](OC(C)=O)[C@@H]3[C@@H](OC(=O)c4ccccc4)[C@@]14O[C@@]3(C)COC(=O)c1cccnc1C(C)C(C)C(=O)O[C@@H]([C@H](OC(=O)c1cccnc1)[C@@H]2OC(C)=O)[C@]4(C)O (some centres undefined) |  | inactive |  | 
CC(=O)OC[C@]12[C@H](OC(C)=O)[C@H](OC(C)=O)[C@@H]3[C@@H](OC(C)=O)[C@@]14O[C@@]3(C)COC(=O)c1cccnc1CCC(C)C(=O)O[C@@H]([C@H](OC(=O)c1ccccc1)[C@@H]2OC(C)=O)[C@]4(C)O (some centres undefined) |  | inactive |  | 
CC(=O)OC[C@]12[C@H](OC(C)=O)[C@H](OC(C)=O)[C@@H]3[C@@H](OC(C)=O)[C@@]14O[C@@]3(C)COC(=O)c1cccnc1CCC(C)C(=O)O[C@@H]([C@H](OC(=O)c1ccco1)[C@@H]2OC(C)=O)[C@]4(C)O (some centres undefined) |  | inactive |  | 
CC(=O)O[C@@H]1[C@@H]2[C@@H](OC(C)=O)[C@@]34O[C@@]2(C)COC(=O)c2cnccc2C(C)C(C)C(=O)O[C@@H]([C@H](OC(C)=O)[C@H](OC(C)=O)[C@@]3(COC(=O)c2ccco2)[C@@H]1OC(C)=O)[C@]4(C)O (some centres undefined) |  | inactive |  | 
CC(=O)OC[C@]12[C@H](OC(C)=O)[C@H](OC(C)=O)[C@@H]3[C@@H](OC(C)=O)[C@@]14O[C@@]3(C)COC(=O)c1cccnc1C(C)C(C)C(=O)O[C@@H]([C@H](OC(C)=O)[C@@H]2OC(C)=O)[C@]4(C)O (some centres undefined) [EUONYMINE] | 0.2 µg/mL (≈ 0.248 µM) |  |  | 
CC(=O)OC[C@]12[C@H](OC(C)=O)[C@H](OC(C)=O)[C@@H]3[C@@H](OC(C)=O)[C@@]14O[C@@]3(C)COC(=O)c1cccnc1C(C)C(C)C(=O)O[C@@H]([C@H](OC(=O)c1ccccc1)[C@@H]2OC(C)=O)[C@@]4(C)O (some centres undefined) [FORRESTINE] |  |  | > 208 | 
CC(=O)O[C@@H]1[C@@H]2[C@@H](OC(C)=O)[C@@]34O[C@@]2(C)COC(=O)c2cnccc2C(C)C(C)(O)C(=O)O[C@@H]([C@H](OC(C)=O)[C@H](OC(C)=O)[C@@]3(COC(=O)c2ccco2)[C@@H]1OC(C)=O)[C@]4(C)O (some centres undefined) [HYPOGLAUNINE A] |  |  | > 769 | 
CC(=O)OC[C@]12[C@H](OC(C)=O)[C@H](OC(C)=O)[C@@H]3[C@@H](OC(C)=O)[C@@]14O[C@@]3(C)COC(=O)c1cnccc1C(C)C(C)(O)C(=O)O[C@@H]([C@H](OC(=O)c1ccco1)[C@@H]2OC(C)=O)[C@]4(C)O (some centres undefined) [HYPOGLAUNINE B] | 0.1 µg/mL (≈ 0.114 µM) |  | > 1000 | 
CC(=O)OC[C@]12[C@H](OC(C)=O)[C@H](OC(C)=O)[C@@H]3[C@@H](OC(=O)c4ccco4)[C@@]14O[C@@]3(C)COC(=O)c1cccnc1C(C)C(C)C(=O)O[C@@H]([C@H](OC(C)=O)[C@@H]2OC(C)=O)[C@]4(C)O (some centres undefined) [HYPONINE A] | 1 µg/mL (≈ 1.17 µM) |  |  | 
CC(=O)O[C@@H]1[C@H](OC(C)=O)[C@@]2(COC(=O)c3ccco3)[C@H](OC(C)=O)C(=O)[C@@H]3[C@@H](OC(C)=O)[C@@]24O[C@@]3(C)COC(=O)c2cccnc2C(C)C(C)C(=O)O[C@@H]1[C@]4(C)O (some centres undefined) [HYPONINE B] | 0.1 µg/mL (≈ 0.123 µM) |  | > 1000 | 
CC(=O)OC[C@]12[C@H](OC(C)=O)[C@H](OC(C)=O)[C@@H]3[C@@H](OC(C)=O)[C@@]14O[C@@]3(C)COC(=O)c1cccnc1C(C)C(C)C(=O)O[C@@H]([C@H](OC(=O)c1ccco1)[C@@H]2OC(C)=O)[C@]4(C)O (some centres undefined) [HYPONINE F] |  |  | > 2.8 | 
CC(=O)OC[C@]12[C@H](OC(C)=O)[C@H](OC(C)=O)[C@@H]3[C@@H](O)[C@@]14O[C@@]3(C)COC(=O)c1cccnc1C(C)C(C)C(=O)O[C@@H]([C@H](OC(C)=O)[C@@H]2OC(C)=O)[C@]4(C)O (some centres undefined) [NEOEUONYMINE] | 0.88 µg/mL (≈ 1.15 µM) |  | > 113 | 
CC(=O)OC[C@]12[C@H](OC(C)=O)[C@H](OC(C)=O)[C@@H]3[C@@H](OC(C)=O)[C@@]14O[C@@]3(C)COC(=O)c1cccnc1CCC(C)(O)C(=O)O[C@@H]([C@H](O)[C@@H]2OC(C)=O)[C@@]4(C)O (some centres undefined) [TRIPFORDINE A] | 13.4 µg/mL (≈ 17.2 µM) |  | 1.9 | IC50 [3]: > 4 µg/mL; IC50 [4]: > 4 µg/mL; IC50 [5]: > 4 µg/mL; IC50 [6]: > 4 µg/mL; IC50 [7]: > 4 µg/mL; IC50 [8]: > 4 µg/mL; IC50 [9]: > 25 µg/mL
CC(=O)OC[C@]12[C@H](OC(C)=O)[C@H](OC(C)=O)[C@@H]3[C@@H](O)[C@@]14O[C@@]3(C)COC(=O)c1cccnc1CCC(C)C(=O)O[C@@H]([C@H](OC(C)=O)[C@@H]2OC(C)=O)[C@@]4(C)O (some centres undefined) [TRIPFORDINE B] |  | inactive |  | IC50 [3]: > 4 µg/mL; IC50 [4]: > 4 µg/mL; IC50 [5]: > 4 µg/mL; IC50 [6]: > 4 µg/mL; IC50 [7]: > 4 µg/mL; IC50 [8]: > 4 µg/mL; IC50 [9]: > 25 µg/mL
CC(=O)OC[C@]12[C@H](OC(C)=O)[C@H](OC(C)=O)[C@@H]3[C@@H](O)[C@@]14O[C@@]3(C)COC(=O)c1cnccc1C(C)C(C)C(=O)O[C@@H]([C@H](OC(C)=O)[C@@H]2OC(C)=O)[C@@]4(C)O (some centres undefined) [TRIPFORDINE C] |  | inactive |  | IC50 [3]: > 4 µg/mL; IC50 [4]: > 4 µg/mL; IC50 [5]: > 4 µg/mL; IC50 [6]: > 4 µg/mL; IC50 [7]: > 4 µg/mL; IC50 [8]: > 4 µg/mL; IC50 [9]: > 25 µg/mL
COC(=O)C[C@@H]1C(=O)CCC(C)C(=O)O[C@@H]2[C@@H]3[C@@H](OC(C)=O)[C@@]45O[C@@]3(C)COC(=O)c3cccnc3C(C)C(C)C(=O)O[C@@H]([C@H](OC(C)=O)[C@H](OC(C)=O)[C@@]4(COC1=O)[C@@H]2OC(C)=O)[C@]5(C)O (some centres undefined) [TRIPTONINE A] | 2.5 µg/mL (≈ 2.64 µM) |  | > 39.4 | 
COC(=O)C[C@@H]1C(=O)CC[C@H](C)C(=O)O[C@@H]2[C@@H]3[C@@H](OC(C)=O)[C@@]45O[C@@]3(C)COC(=O)c3cnccc3[C@@H](C)[C@@H](O)C(=O)O[C@@H]([C@H](OC(C)=O)[C@H](OC(C)=O)[C@@]4(COC1=O)[C@@H]2OC(C)=O)[C@]5(C)O [TRIPTONINE B] | < 0.1 µg/mL |  | > 1000 | 
CC(=O)OC[C@]12[C@H](OC(C)=O)[C@H](OC(C)=O)[C@@H]3[C@@H](OC(C)=O)[C@@]14O[C@@]3(C)COC(=O)c1cccnc1CCC(C)(O)C(=O)O[C@@H]([C@H](OC(=O)c1ccccc1)[C@@H]2OC(C)=O)[C@]4(C)O (some centres undefined) [WILFORDINE] | < 0.1 µg/mL |  | > 200 | 
CC(=O)OC[C@]12[C@H](OC(C)=O)[C@H](OC(C)=O)[C@@H]3[C@@H](OC(C)=O)[C@@]14O[C@@]3(C)COC(=O)c1cccnc1CCC(C)(O)C(=O)O[C@@H]([C@H](OC(=O)c1ccco1)[C@@H]2OC(C)=O)[C@]4(C)O (some centres undefined) [WILFORTRINE] | < 0.1 µg/mL |  | > 1000 | 
